Measurements reported in ChEMBL document CHEMBL1122532, “[(Aminomethyl)aryloxy]acetic acid esters. A new class of high-ceiling diuretics. 2. Modifications of the oxyacetic side chain” (J Med Chem, 1984).
Active and inactive are the calls of the source. The rule behind the calls is not given here.

Experiments:
Rattus norvegicus [1] = assay: Oral dose necessary to produce an excretion of 2 mequiv of Na+/kg in the rat urine in the 4-h period after peroral administration; format: ADME, organism-based; conditions: in vivo
In short: (§1)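 Rats dosed orally. Urinary Na⁺ was measured over the 4 h after dosing. ED₂ is the oral dose (mg/kg) giving excretion of 2 mequiv Na⁺/kg in that period.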

Canis familiaris [2] = species: Canis familiaris; assay: Relative amount of acid ([4-(3-Aminomethyl-4-hydroxy-benzoyl)-2,3-dichloro-phenoxy]-acetic acid;) appearing in dog plasma was reported; format: functional, Canis lupus familiaris
[3] = Dose required for 50% inhibition of chloride transport in frog cornea was evaluated; format: functional
Canis familiaris [4] = assay: Oral dose in mg/kg necessary to produce an excretion of 5 mequiv of Na+/kg in the dog urine during 6-h period after dosing; conditions: in vivo
Rattus norvegicus [5] = assay: Oral dose necessary to produce an excretion of 2 mequiv of Na+/kg in the rat urine in the 4-h period after peroral administration; Inactive; format: ADME, organism-based; conditions: in vivo; in short: as §1
frog = assay: Dose required for 50% inhibition of chloride transport in frog cornea was evaluated; No inhibition; format: functional, tissue-based
Rattus norvegicus [6] = assay: Oral dose necessary to produce an excretion of 2 mequiv of Na+/kg in the rat urine in the 4-h period after peroral administration; inactive; format: ADME, organism-based; conditions: in vivo; in short: as §1

## CCOC(=O)C(C)Oc1ccc(C(=O)c2ccc(O)c(CN)c2)c(Cl)c1Cl.Cl (stereo unspecified)
Rattus norvegicus [1]
  ED2: 19.5 mg/kg

## CCOC(=O)CCCOc1ccc(Oc2ccc(O)c(CN)c2)c(Cl)c1Cl.Cl
Rattus norvegicus [1]
  ED2: 13.5 mg/kg

## Cl.NCc1cc(C(=O)c2ccc(OCC(N)=O)c(Cl)c2Cl)ccc1O
Rattus norvegicus [1]
  ED2: 17 mg/kg
Canis familiaris [2]
  Relative amount: 67%
[3]
  IC50: 16.5 µM
Canis familiaris [4]
  ED5: 0.7 mg/kg

## CCOC(=O)CSc1ccc(Oc2ccc(O)c(CN)c2)c(Cl)c1Cl.Cl
Rattus norvegicus [1]
  ED2: 1.22 mg/kg

## CCOC(=O)COc1ccc(Oc2ccc(O)c(CN)c2)c(Cl)c1Cl.Cl
Rattus norvegicus [1]
  ED2: 0.8 mg/kg

## Cl.NCc1cc(C(=O)c2ccc(OCC(=O)O)c(Cl)c2Cl)ccc1O
Rattus norvegicus [5]
  ED2: Not Active
[3]
  IC50: 8.4 µM
Canis familiaris [4]
  ED5: 0.71 mg/kg

## Cl.N#CCOc1ccc(C(=O)c2ccc(O)c(CN)c2)c(Cl)c1Cl
Rattus norvegicus [5]
  ED2: Not Active

## CCOC(=O)C1Cc2cc(C(=O)c3ccc(O)c(CN)c3)c(Cl)c(Cl)c2O1 (stereo unspecified)
Rattus norvegicus [1]
  ED2: 0.11 mg/kg

## Cl.NCc1cc(C(=O)c2ccc(OCCO)c(Cl)c2Cl)ccc1O
Rattus norvegicus [1]
  ED2: 1 mg/kg
Canis familiaris [2]
  Relative amount: 13%
frog
  Inhibition: inactive
Canis familiaris [4]
  ED5: 5.5 mg/kg

## CCOC(=O)Cc1ccc(Oc2ccc(O)c(CN)c2)c(Cl)c1Cl.Cl
Rattus norvegicus [1]
  ED2: 21.5 mg/kg

## CCOC(=O)CCc1ccc(Oc2ccc(O)c(CN)c2)c(Cl)c1Cl.Cl
Rattus norvegicus [1]
  ED2: 10.7 mg/kg

## CCOC(=O)COc1ccc(C(=O)c2ccc(O)c(CN)c2)c(Cl)c1Cl.Cl
Rattus norvegicus [1]
  ED2: 2.5 mg/kg
Canis familiaris [2]
  Relative amount: 100%
[3]
  IC50: 14.6 µM
Canis familiaris [4]
  ED5: 1 mg/kg

## Cl.NCCOc1ccc(C(=O)c2ccc(O)c(CN)c2)c(Cl)c1Cl
Rattus norvegicus [1]
  ED2: 16.2 mg/kg
Canis familiaris [2]
  Relative amount: 25%
frog
  Inhibition: inactive
Canis familiaris [4]
  ED5: 8 mg/kg

## CCOC(=O)c1ccc(Oc2ccc(O)c(CN)c2)c(Cl)c1Cl.Cl
Rattus norvegicus [5]
  ED2: Not Active

## CC(=O)COc1ccc(C(=O)c2ccc(O)c(CN)c2)c(Cl)c1Cl.Cl
Rattus norvegicus [1]
  ED2: 28.5 mg/kg

## CCOC(=O)C(C)(C)Oc1ccc(C(=O)c2ccc(O)c(CN)c2)c(Cl)c1Cl.Cl
Rattus norvegicus [6]
  ED2: Not Active

## COc1ccc(C(=O)c2ccc(O)c(CN)c2)c(Cl)c1Cl.Cl
Rattus norvegicus [5]
  ED2: Not Active
